The test system of assay [1] is Candida albicans. As to the kind of experiment: Antimicrobial activity against Candida albicans after 24 hrs. The class given is functional. The procedure, abridged:
(§1)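 Broth microdilution per NCCLS guidelines in MOPS-buffered RPMI 1640. Starting inoculum was 1-5 × 10^3 cfu/mL, and plates were incubated at 35 °C. MIC was read spectrophotometrically at 492 nm after 24–48 h for yeasts and 72–96 h for mycelial fungi.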

Assay [2] concerns Cryptococcus neoformans. As to the kind of experiment: Antimicrobial activity against Cryptococcus neoformans after 24 hrs. The class given is functional. The method in brief:
as §1

For assay [3], the system named is Sporothrix schenckii. The experiment in a line: Antimicrobial activity against Sporothrix schenckii after 24 hrs. The class given is functional. The method in brief: as §1
The subject of assay [4] is Candida parapsilosis. As to the kind of experiment: Antimicrobial activity against Candida parapsilosis ATCC 22019 after 24 hrs. The settings on record: Lodderomyces parapsilosis, ATCC 22019, 24 h. The class given is functional. The method in brief:
as §1

Assay [5] deals with Klebsiella pneumoniae. As to the kind of experiment: Antimicrobial activity against Klebsiella pneumoniae after 24 hrs. The class given is functional. The procedure, abridged: (§2)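 NCCLS microdilution in Mueller Hinton broth. Strains were grown 24 h on nutrient agar at 37 °C, suspended at about 1.0–2.0 × 10^7 cells/mL (McFarland-matched) in saline with 0.05% Tween 20, then diluted 100 µL into 10 mL medium. Compounds were taken from a 1 mg/mL DMSO stock as twofold dilutions, top final 50 µg/mL. Incubation was 35 °C in a moist, dark chamber, and MIC was read spectrophotometrically at 24 h.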

The subject of assay [6] is Escherichia coli. The experiment in a line: Antimicrobial activity against Escherichia coli after 24 hrs. The class given is functional. The method in brief:
as §2

Assay [7] has as its system Pseudomonas aeruginosa. As to the kind of experiment: Antimicrobial activity against Pseudomonas aeruginosa after 24 hrs. The class given is functional. The method in brief: as §2
In assay [8] the test system is Staphylococcus aureus. The experiment in a line: Antimicrobial activity against Staphylococcus aureus after 24 hrs. The class given is functional. The method in brief:
as §2

Assay [9] concerns Aspergillus fumigatus. As to the kind of experiment: Antimicrobial activity against Aspergillus fumigatus after 72 to 96 hrs.
In assay [10] the test system is Trichophyton mentagrophytes. The experiment in a line: Antimicrobial activity against Trichophyton mentagrophytes after 72 to 96 hrs.

Converted amounts (≈) assume the structure as drawn. A value given as a limit tells only on which side of the number the result lay.

In general, MIC refers to the lowest concentration found to suppress growth. For the compound `Cc1ccc(N2COc3ccc(Cl)cc3C2)cc1`, the MIC in assay [1] came to 25 µg/mL (≈ 96.3 µM); in assay [2], 50 µg/mL (≈ 193 µM); in assay [3], 6.25 µg/mL (≈ 24.1 µM); in assay [4], 25 µg/mL (≈ 96.3 µM); in assay [5] it was 25 µg/mL (≈ 96.3 µM); in assay [6] it was 6.25 µg/mL (≈ 24.1 µM). Besides, the MIC in assay [7] is over 50 µg/mL; in assay [8], 12.5 µg/mL (≈ 48.1 µM); in [9], 25 µg/mL (≈ 96.3 µM); in assay [10], 12.5 µg/mL (≈ 48.1 µM).

Turning to `CCCCN1COc2ccc(Cl)cc2C1`, the MIC in assay [1] was over 50 µg/mL; in assay [2], over 50 µg/mL; in assay [3] it was 25 µg/mL (≈ 111 µM); in [4], over 50 µg/mL; in assay [5], over 50 µg/mL; in assay [6], over 50 µg/mL. The MIC is over 50 µg/mL in assay [7], over 50 µg/mL in assay [8], over 50 µg/mL in assay [9] and 50 µg/mL (≈ 222 µM) in assay [10].

`OC(Cn1cncn1)(Cn1cncn1)c1ccc(F)cc1F` [FLUCONAZOLE]: the MIC in assay [1] was determined as 0.5 µg/mL (≈ 1.63 µM); in assay [2] it was 1 µg/mL (≈ 3.27 µM); in assay [3], 2 µg/mL (≈ 6.53 µM); in [4], 1 µg/mL (≈ 3.27 µM); in [9], 2 µg/mL (≈ 6.53 µM); in [10], 1 µg/mL (≈ 3.27 µM).

In the case of `c1ccc2c(c1)CN(CCN1COc3ccccc3C1)CO2`, the MIC in assay [1] is over 50 µg/mL; in assay [2] it was 50 µg/mL (≈ 169 µM); in assay [3], 25 µg/mL (≈ 84.4 µM); in [4], over 50 µg/mL; in [5], over 50 µg/mL; in assay [6], over 50 µg/mL. Besides, the MIC in assay [7] was over 50 µg/mL; in assay [8], over 50 µg/mL; in [9], 50 µg/mL (≈ 169 µM); in assay [10], 25 µg/mL (≈ 84.4 µM).

As to `Cc1ccc2c(c1)CN(CCN1COc3ccc(C)cc3C1)CO2`, the MIC in [1] was 50 µg/mL (≈ 154 µM); in assay [2] it was 50 µg/mL (≈ 154 µM); in assay [3] it was 12.5 µg/mL (≈ 38.5 µM); in assay [4] it was 50 µg/mL (≈ 154 µM); in assay [5], over 50 µg/mL; in assay [6], over 50 µg/mL. The MIC in assay [7] was over 50 µg/mL; in assay [8], over 50 µg/mL; in assay [9] it was 50 µg/mL (≈ 154 µM); in assay [10] it was 25 µg/mL (≈ 77.1 µM).

On to `Cc1ccc2c(c1)CN(c1ccccc1Cl)CO2`, for which the MIC in assay [1] was 50 µg/mL (≈ 193 µM); in assay [2] it was 25 µg/mL (≈ 96.3 µM); in [3], 12.5 µg/mL (≈ 48.1 µM); in assay [4] it was 50 µg/mL (≈ 193 µM); in assay [5], over 50 µg/mL; in assay [6], 50 µg/mL (≈ 193 µM). The MIC in assay [7] is 50 µg/mL (≈ 193 µM); in assay [8], over 50 µg/mL; in assay [9] it was 50 µg/mL (≈ 193 µM); in [10], 12.5 µg/mL (≈ 48.1 µM).

Consider `c1ccc2c3c(ccc2c1)OCN(C1CCCCC1)C3`, for which the MIC in assay [1] was 50 µg/mL (≈ 187 µM); in assay [2], 50 µg/mL (≈ 187 µM); in [3], 50 µg/mL (≈ 187 µM); in assay [4], over 50 µg/mL; in assay [5], over 50 µg/mL; in assay [6], over 50 µg/mL. The MIC in assay [7] is over 50 µg/mL; in assay [8], over 50 µg/mL; in assay [9], over 50 µg/mL; in assay [10], 25 µg/mL (≈ 93.5 µM).

Regarding `CC(=O)N1CCN(c2ccc(OCC3COC(Cn4ccnc4)(c4ccc(Cl)cc4Cl)O3)cc2)CC1` (configuration not stated) [KETOCONAZOLE], the MIC in assay [1] was determined as 0.002 µg/mL (≈ 0.00376 µM); in assay [2], 0.001 µg/mL (≈ 0.00188 µM); in assay [3], 0.031 µg/mL (≈ 0.0583 µM); in assay [4], 0.031 µg/mL (≈ 0.0583 µM); in assay [9], 2 µg/mL (≈ 3.76 µM); in assay [10], 4 µg/mL (≈ 7.53 µM).

On to `Clc1ccc(N2COc3ccc4ccccc4c3C2)cc1`, for which the MIC in assay [1] was over 50 µg/mL; in assay [2], 50 µg/mL (≈ 169 µM); in [3], 50 µg/mL (≈ 169 µM); in [4], over 50 µg/mL; in assay [5], 50 µg/mL (≈ 169 µM); in [6], over 50 µg/mL. The MIC in [7] was 50 µg/mL (≈ 169 µM); in assay [8], over 50 µg/mL; in assay [9], over 50 µg/mL; in assay [10], 25 µg/mL (≈ 84.5 µM).

On to `Brc1ccc(N2COc3ccc4ccccc4c3C2)cc1`, for which the MIC in assay [1] was over 50 µg/mL; in assay [2] it was 50 µg/mL (≈ 147 µM); in assay [3] it was 50 µg/mL (≈ 147 µM); in [4], over 50 µg/mL; in assay [5] it was over 50 µg/mL; in assay [6], over 50 µg/mL. Besides, the MIC is 50 µg/mL (≈ 147 µM) in [7], over 50 µg/mL in [8], over 50 µg/mL in assay [9] and 50 µg/mL (≈ 147 µM) in assay [10].

Turning to `c1ccc(N2COc3c(ccc4ccccc34)C2)cc1`, the MIC in assay [1], in assay [2], in [3], in [4], in assay [5] and in [6] was over 50 µg/mL throughout. In addition, the MIC in assay [7], in assay [8], in assay [9] and in assay [10] was over 50 µg/mL throughout.

The values above are taken from ChEMBL document CHEMBL1157043, “An eco-friendly synthesis and antimicrobial activities of dihydro-2H-benzo- and naphtho-1,3-oxazine derivatives” (Eur J Med Chem, 2010).
